According to ChEMBL document CHEMBL4368874, “Synthesis, biological evaluation, and structure activity relationship (SAR) study of pyrrolidine amide derivatives as N-acylethanolamine acid amidase (NAAA) inhibitors” (Medchemcomm, 2019):
Calls of active or inactive are those of the source. No cut-off for these calls is given here.

T1: N-acylethanolamine-hydrolyzing acid amidase (Rattus norvegicus, UniProt Q5KTC7)
T1 sequence (Q5KTC7 whole entry): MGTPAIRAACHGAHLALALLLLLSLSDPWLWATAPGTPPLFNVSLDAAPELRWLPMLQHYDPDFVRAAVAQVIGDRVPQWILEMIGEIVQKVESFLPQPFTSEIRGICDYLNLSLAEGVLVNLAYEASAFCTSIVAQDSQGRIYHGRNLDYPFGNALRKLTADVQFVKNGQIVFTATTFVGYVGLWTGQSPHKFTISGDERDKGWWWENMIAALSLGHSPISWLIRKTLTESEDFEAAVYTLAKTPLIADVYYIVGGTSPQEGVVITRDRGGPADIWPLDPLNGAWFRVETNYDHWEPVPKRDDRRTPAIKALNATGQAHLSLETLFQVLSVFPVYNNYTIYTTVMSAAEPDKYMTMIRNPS

T2: Fatty-acid amide hydrolase 1 (Rattus norvegicus, UniProt P97612)
T2 sequence (P97612 whole entry): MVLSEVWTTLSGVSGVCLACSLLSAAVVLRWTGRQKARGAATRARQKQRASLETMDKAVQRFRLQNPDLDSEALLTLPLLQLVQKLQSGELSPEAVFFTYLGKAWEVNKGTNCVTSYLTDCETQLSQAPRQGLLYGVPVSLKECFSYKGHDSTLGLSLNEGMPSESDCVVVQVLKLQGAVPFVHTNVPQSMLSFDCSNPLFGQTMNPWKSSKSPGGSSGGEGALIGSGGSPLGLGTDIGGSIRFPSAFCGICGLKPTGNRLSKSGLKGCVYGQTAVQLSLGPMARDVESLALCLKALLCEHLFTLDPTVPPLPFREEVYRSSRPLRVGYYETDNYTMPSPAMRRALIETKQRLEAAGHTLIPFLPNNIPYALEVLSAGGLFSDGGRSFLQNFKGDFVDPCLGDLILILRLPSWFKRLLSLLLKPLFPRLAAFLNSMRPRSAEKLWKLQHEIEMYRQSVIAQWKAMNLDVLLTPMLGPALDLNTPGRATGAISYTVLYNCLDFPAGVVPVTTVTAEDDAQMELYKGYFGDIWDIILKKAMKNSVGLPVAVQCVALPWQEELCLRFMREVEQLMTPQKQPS

T3: Acid ceramidase (Rattus norvegicus) (UniProt Q6P7S1)
T3 sequence (whole entry): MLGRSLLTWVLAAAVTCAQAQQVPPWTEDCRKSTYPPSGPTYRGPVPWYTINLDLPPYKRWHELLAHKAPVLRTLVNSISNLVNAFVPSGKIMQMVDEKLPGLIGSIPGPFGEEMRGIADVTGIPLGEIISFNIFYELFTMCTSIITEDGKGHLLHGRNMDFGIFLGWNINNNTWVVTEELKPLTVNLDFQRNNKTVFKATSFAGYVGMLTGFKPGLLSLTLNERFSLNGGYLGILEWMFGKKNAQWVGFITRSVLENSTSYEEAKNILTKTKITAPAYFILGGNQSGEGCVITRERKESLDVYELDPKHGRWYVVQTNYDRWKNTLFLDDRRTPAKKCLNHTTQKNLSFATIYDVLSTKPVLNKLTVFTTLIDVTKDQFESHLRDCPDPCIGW

T4: N-acylethanolamine-hydrolyzing acid amidase (Rattus norvegicus) (UniProt Q5KTC7)
T4 sequence (whole entry): T1 sequence (Q5KTC7 whole entry)

B1: N-acylethanolamine-hydrolyzing acid amidase (Rattus norvegicus), Q5KTC7 (protein)
chain: T1 sequence (Q5KTC7 whole entry)

Key:
[1] = biological target: T1, N-acylethanolamine-hydrolyzing acid amidase; test: Inhibition of rat NAAA expressed in HEK293 cells using heptadecenoylethanolamide as substrate after 30 mins HPLC-MS/MS analysis
Method in brief: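 Enzyme source: HEK293 cells stably overexpressing rat NAAA, grown in DMEM/10% FBS with G418. Cells were sonicated in 20 mM Tris-HCl pH 7.5 with 0.32 M sucrose, and the 800 × g supernatant was used. 30 µg protein was incubated with 25 µM heptadecenoylethanolamide for 30 min at 37 °C in 50 mM phosphate pH 4.5 with 0.1% Triton X-100 and 3 mM DTT. Stopped with methanol containing heptadecanoic acid internal standard; remaining substrate measured by HPLC-MS/MS; IC50 from curve fitting.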

[2] = biological target: T2, Fatty-acid amide hydrolase 1; test: Inhibition of rat FAAH expressed in HEK293 cells using [3H]AEA as substrate after 30 mins HPLC-MS/MS analysis; type: cell-based; conditions: in the assay text read “anandamide” for “[3H]AEA”
Method in brief: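 Lysate supernatant from HEK293 cells overexpressing rat FAAH (sonication in Tris-sucrose, 800 × g spin). 30 µg protein incubated at 37 °C with 25 µM anandamide in 50 mM Tris-HCl pH 8.0 containing 0.05% fatty-acid-free BSA. Quenched with methanol containing heptadecanoic acid internal standard; remaining substrate quantified by HPLC-MS/MS; IC50 by curve fitting.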

[3] = biological target: T3, Acid ceramidase (Rattus norvegicus); test: Inhibition of rat acid ceramidase at 100 uM using N-lauroylceramide as substrate after 30 mins by LC-MS analysis relative to control
Method in brief: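 100 µg recombinant rat acid ceramidase incubated for 30 min at 37 °C in 50 mM phosphate pH 5.0 with 0.1% Triton X-100, 3 mM DTT, 100 µM N-lauroylceramide substrate and test compound. Stopped with methanol containing 1 nmol heptadecanoic acid; products analysed by LC/MS.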

[4] = species on record: Rattus norvegicus; test: Selectivity ratio of IC50 for rat FAAH expressed in HEK293 cells to IC50 for rat […]; type: cell-based
[5] = biological target: T2, Fatty-acid amide hydrolase 1; test: Inhibition of rat FAAH expressed in HEK293 cells using anandamide as substrate after 30 mins HPLC-MS/MS analysis
[6] = Half life in pH 7.4 tris-HCl buffer by HPLC analysis
[7] = tested on: Mus musculus; test: Anti-inflammatory activity in mouse model of LPS-induced acute lung injury assessed as reduction in lung edema at 30 mg/kg, po qd for 5 days by hematoxylin and eosin staining-based light microscopic analysis; type: functional, organism-based
Method in brief: (§1)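 129s mice (20-22 g), randomly grouped at 6-8 per group. Under anesthesia they received intratracheal LPS (7 mg/kg) in PBS. From the day of LPS they got oral dosing once daily at 30 mg/kg in saline with 5% PEG 400 and 5% Tween 80, or vehicle alone. Killed 5 days after LPS. Lungs were fixed in paraformaldehyde at 4 °C, paraffin-embedded, cut at 5 µm and H&E-stained.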

[8] = tested on: Mus musculus; test: Anti-inflammatory activity in mouse model of LPS-induced acute lung injury assessed as reduction in leukocytes in lungs at 30 mg/kg, po qd for 5 days by hematoxylin and eosin staining-based light microscopic analysis; type: functional, organism-based; method in brief: as §1
[9] = biological target: T4, N-acylethanolamine-hydrolyzing acid amidase (Rattus norvegicus); test: Reversible inhibition of rat NAAA expressed in HEK293 cells at 5 uM using heptadecenoylethanolamide as substrate after 8 hrs by rapid dilution based HPLC-MS/MS analysis; type: cell-based
[10] = Half life in pH 5 phosphate buffer by HPLC analysis; type: physicochemical
Method in brief: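 Compound at 1 µM final (DMSO ≤1%) in 50 mM phosphate buffer pH 5.0, held at 37 °C for 16 h; remaining compound determined by HPLC.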

[11] = Half life in rat 80% plasma by HPLC analysis; type: ADME, cell-free
Method in brief: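 Fresh rat plasma diluted to 80% (v/v) with PBS pH 7.4. Compound added to 1 µM final (DMSO ≤1%), incubated at 37 °C for 16 h; remaining compound measured by HPLC.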

[12] = tested on: Mus musculus; test: Anti-inflammatory activity in mouse model of LPS-induced acute lung injury at 30 mg/kg, po qd for 5 days co-treated with 2 mg/kg, ip bid PPAR-alpha antagonist MK886 by hematoxylin and eosin staining-based light microscopic analysis; type: functional, organism-based
Method in brief: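 129s mice (20-22 g), 6-8 per group, were anesthetized and given intratracheal LPS (7 mg/kg) in PBS. Oral dosing at 30 mg/kg once daily (vehicle: saline, 5% PEG 400, 5% Tween 80) started on the LPS day, together with MK886 at 2 mg/kg i.p. Sacrifice at day 5. Lungs were fixed in paraformaldehyde, embedded in paraffin, sectioned at 5 µm and stained with H&E.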

[13] = compound: O=C(/C=C/c1ccc(-c2ccccc2)cc1)N1CCCC1; test: Competitive inhibition of rat NAAA expressed in HEK293 cells assessed as substrate Vmax at 5 uM using heptadecenoylethanolamide as substrate after 30 mins by Michaelis Menten plot analysis (reference value: 5.89 +/- 0.12 nmol/min/mg protein); type: cell-based
[14] = compound: O=C(/C=C/c1ccc(-c2ccccc2)cc1)N1CCCC1; test: Competitive inhibition of rat NAAA expressed in HEK293 cells assessed as substrate Km at 5 uM using heptadecenoylethanolamide as substrate after 30 mins by Michaelis Menten plot analysis (reference value: 207 +/- 16 uM); type: cell-based

| Molecule | IC50 [1] | further results |
| --- | --- | --- |
| COC(=O)c1cccc(CCCCCCC(=O)N2CCCC2)c1 | > 100 µM | – |
| CCCc1cccc(CCCCCCC(=O)N2CCCC2)c1 | > 100 µM | – |
| O=C(CCCC/C=C/c1ccc(OCc2ccccc2)cc1)N1CCCC1 | > 100 µM | – |
| O=C(CCc1ccc(Oc2ccccc2)cc1)N1CCCC1 | > 100 µM | IC50 [2]: 120 µM |
| O=C(CCCCCCc1cccc(Cl)c1)N1CCCC1 | 3.7 µM | – |
| O=C(CCCCCCc1ccc(Cl)cc1)N1CCCC1 | 34.5 µM | – |
| O=C(CCCC/C=C/c1cccc(OCc2ccccc2)c1)N1CCCC1 | > 100 µM | – |
| Cc1ccccc1-c1ccc(CCC(=O)N2CCCC2)cc1 | > 100 µM | – |
| O=C(CCc1ccc(-c2ccsc2)cc1)N1CCCC1 | 2.5 µM | – |
| O=C(CCc1ccc(-c2cccnc2)cc1)N1CCCC1 | > 100 µM | – |
| O=C(CCc1ccc(-c2ccc(F)cc2)cc1)N1CCCC1 | 3.4 µM | – |
| O=C(CCc1ccc(-c2cccs2)cc1)N1CCCC1 | > 100 µM | – |
| O=C(CCc1ccc(-c2ccc3c(c2)OCO3)cc1)N1CCCC1 | > 100 µM | IC50 [2]: 91 µM |
| Cc1ccccc1CCCCCCC(=O)N1CCCC1 | 68.4 µM | – |
| O=C(CCC1CCC(Oc2ccccc2)CC1)N1CCCC1 (configuration not stated) | 2.8 µM | IC50 [2]: 45.1 µM |
| O=C(CCc1ccc(-c2ccccn2)cc1)N1CCCC1 | > 100 µM | – |
| Cc1ccc(CCCCCCC(=O)N2CCCC2)cc1 | 9.6 µM | – |
| O=C(CCc1ccc(C2CCCCC2)cc1)N1CCCC1 | 0.5 µM | inhibition [3]: < 10%; Ratio IC50 [4]: > 200 |
| COc1ccc(CCCCCCC(=O)N2CCCC2)cc1 | 35.4 µM | – |
| O=C(/C=C/C=C/c1ccc2c(c1)OCO2)N1CCCC1 [TRICHOSTACHINE] | 4.1 µM | IC50 [5]: 61.3 µM |
| O=C(CCCCc1ccc2c(c1)OCO2)N1CCCC1 | 5.5 µM | IC50 [2]: 42.8 µM |
| O=C(CCc1ccc(-c2ccccc2)cc1)N1CCCC1 | – | IC50 [2]: 91.5 µM |
| Cc1cccc(-c2ccc(CCC(=O)N3CCCC3)cc2)c1 | 16.5 µM | – |
| O=C(CCCCCCc1cccnc1)N1CCCC1 | > 100 µM | – |
| CCCc1ccc(CCCCCCC(=O)N2CCCC2)cc1 | > 100 µM | – |

| Molecule | IC50 [1] | further results |
| --- | --- | --- |
| O=C(CCc1ccc(-c2ccccc2Cl)cc1)N1CCCC1 | > 100 µM | – |
| COC(=O)c1ccc(CCCCCCC(=O)N2CCCC2)cc1 | > 100 µM | – |
| O=C(O)c1ccc(CCCCCCC(=O)N2CCCC2)cc1 | > 100 µM | – |
| O=C(CCCCCCc1ccccn1)N1CCCC1 | > 100 µM | – |
| O=C(CCCCCCc1ccc(O)cc1)N1CCCC1 | 5.6 µM | – |
| O=C(CCc1ccc(-c2cccc(F)c2)cc1)N1CCCC1 | 1.8 µM | – |
| O=C(CCC1CCC(c2ccccc2)CC1)N1CCCC1 (configuration not stated) | 0.48 µM | IC50 [2]: 66 µM |
| Cc1cccc(CCCCCCC(=O)N2CCCC2)c1 | 8.3 µM | – |
| O=C(CCCCCCC1CCCCC1)N1CCCC1 | 5.7 µM | – |
| O=C(CCCCCCc1ccccc1F)N1CCCC1 | 13.7 µM | – |
| O=C(/C=C/c1ccc(-c2ccccc2)cc1)N1CCCC1 | 1.5 µM | half-life [6]: > 16 h; Activity [7]: Active; Activity [8]: Active; inhibition [9]: Active; half-life [10]: > 16 h; half-life [11]: > 16 h; IC50 [2]: 550 µM; Activity [12]: inactive |
| O=C(CCCCCCc1cccc(F)c1)N1CCCC1 | 7.3 µM | – |
| O=C(CCCCCCc1ccc(F)cc1)N1CCCC1 | 8 µM | – |
| O=C(CCc1ccc(-c2cccc(Cl)c2)cc1)N1CCCC1 | 25.4 µM | – |
| O=C(CCc1ccc(-c2ccccc2F)cc1)N1CCCC1 | 2.8 µM | – |
| O=C(CCCCCCc1ccccc1Cl)N1CCCC1 | > 100 µM | – |
| O=C(CCCCCCc1cccs1)N1CCCC1 | 14.1 µM | – |
| O=C(CCCCCCc1ccsc1)N1CCCC1 | 13.2 µM | – |
| COc1cccc(CCCCCCC(=O)N2CCCC2)c1 | > 100 µM | – |
| O=C(CCc1ccc(OC2CCCCC2)cc1)N1CCCC1 | 0.7 µM | – |
| O=C(CCc1ccc(-c2ccc(Cl)cc2)cc1)N1CCCC1 | 48.6 µM | – |
| O=C(CCCCCCc1cccc(O)c1)N1CCCC1 | > 100 µM | – |
| Cc1ccc(-c2ccc(CCC(=O)N3CCCC3)cc2)cc1 | 33.2 µM | – |
| O=C(O)c1cccc(CCCCCCC(=O)N2CCCC2)c1 | > 100 µM | – |
| B1 | – | Vmax [13]: 5.88 nmol/min/mg; Km [14]: 322 µM |
